ChEMBL document CHEMBL4177770, “Discovery of MK-6169, a Potent Pan-Genotype Hepatitis C Virus NS5A Inhibitor with Optimized Activity against Common Resistance-Associated Substitutions” (J Med Chem, 2018)

What was measured:
[1] = Half life in Wistar Han rat at 2 mg/kg, iv by LC/MS method; assay type: ADME, organism-based; conditions: in vivo
In short: (§1)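 Male Wistar Han rats, two per group, dosed IV at 2 mg/kg in 60% PEG200. Plasma was obtained by centrifuging the blood, and compound concentrations were measured by LC/MS.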

[2] = AUC in Wistar Han rat at 300 mg/kg, po by LC/MS method; assay type: ADME, organism-based; conditions: in vivo
In short: (§2)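 Single rising oral dose study in fed male Wistar Han rats, dosed PO in 10% TWEEN at the indicated doses. Plasma was obtained by centrifuging the blood, and compound levels were determined by LC/MS.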

[3] = Drug level in Wistar Han rat at 300 mg/kg, po measured at 24 hrs by LC/MS method; assay type: ADME, organism-based; conditions: in vivo, read-out: Drug uptake; in short: as §2
[4] = Resistance ratio of EC90 for NS5A L31M mutant in HCV genotype 2a infected in HuH7 replicon cells to EC90 for NS5A in HCV genotype 1a infected in HuH7 replicon cells; assay type: cell-based
[5] = biological target: T1, Nonstructural protein 5A (Hepatitis C virus) (UniProt Q5L478); assay: Inhibition of NS5A R81S mutant in HCV genotype 1a infected in HuH7 replicon cells assessed as decrease in viral replication after 3 days by RT-PCR method; assay type: cell-based; conditions: Hepatitis C virus subtype 1a
T1 sequence (whole entry): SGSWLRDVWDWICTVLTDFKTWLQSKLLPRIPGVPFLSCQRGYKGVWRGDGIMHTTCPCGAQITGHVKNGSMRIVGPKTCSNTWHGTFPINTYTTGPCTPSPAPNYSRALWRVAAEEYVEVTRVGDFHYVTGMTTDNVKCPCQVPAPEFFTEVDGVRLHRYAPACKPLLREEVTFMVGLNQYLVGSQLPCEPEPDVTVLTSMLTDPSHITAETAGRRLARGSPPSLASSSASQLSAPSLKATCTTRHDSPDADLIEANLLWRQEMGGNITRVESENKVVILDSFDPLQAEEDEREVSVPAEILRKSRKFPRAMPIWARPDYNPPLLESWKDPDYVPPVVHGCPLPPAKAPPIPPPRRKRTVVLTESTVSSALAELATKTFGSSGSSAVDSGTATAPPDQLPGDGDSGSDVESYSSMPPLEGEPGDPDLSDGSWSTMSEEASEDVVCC

[6] = Drug level in Beagle dog at 5 mg/kg, po measured at 24 hrs by LC/MS method; assay type: ADME, organism-based, Canis lupus familiaris; conditions: in vivo, read-out: Drug uptake
In short: (§3)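 Beagle dogs, two animals per dosing group. Oral dose was given in 10% TWEEN. Blood was collected and spun to plasma, and plasma compound levels were measured by LC/MS.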

[7] = biological target: T1, Nonstructural protein 5A (Hepatitis C virus); assay: Inhibition of NS5A L30H mutant in HCV genotype 4a infected in HuH7 replicon cells assessed as decrease in viral replication after 3 days by RT-PCR method; assay type: cell-based; conditions: Hepatitis C virus subtype 4a
[8] = Resistance ratio of EC90 for NS5A P32L mutant in HCV genotype 4a infected in HuH7 replicon cells to EC90 for NS5A in HCV genotype 1a infected in HuH7 replicon cells; assay type: cell-based
[9] = biological target: T1, Nonstructural protein 5A (Hepatitis C virus); assay: Inhibition of NS5A in HCV genotype 2a infected in HuH7 replicon cells assessed as decrease in viral replication after 3 days by RT-PCR method; assay type: cell-based; conditions: Hepatitis C virus subtype 2a
[10] = biological target: T1, Nonstructural protein 5A (Hepatitis C virus); assay: Inhibition of NS5A D168Y mutant in HCV genotype 1b infected in HuH7 replicon cells assessed as decrease in viral replication after 3 days by RT-PCR method; assay type: cell-based; conditions: Hepatitis C virus subtype 1b
[11] = Resistance ratio of EC90 for NS5A A30K mutant in HCV genotype 3a infected in HuH7 replicon cells to EC90 for NS5A in HCV genotype 1a infected in HuH7 replicon cells; assay type: cell-based
[12] = test system: Hepatitis C virus subtype 1a; assay: Resistance ratio of EC90 for NS5A Y93H mutant in HCV genotype 1a infected in HuH7 replicon cells to EC90 for NS5A in HCV genotype 1a infected in HuH7 replicon cells; assay type: cell-based
[13] = Resistance ratio of EC90 for NS5A L31I mutant in HCV genotype 1b infected in HuH7 replicon cells to EC90 for NS5A in HCV genotype 1a infected in HuH7 replicon cells; assay type: cell-based
[14] = test system: Hepatitis C virus subtype 1a; assay: Resistance ratio of EC90 for NS5A Q30R mutant in HCV genotype 1a infected in HuH7 replicon cells to EC90 for NS5A in HCV genotype 1a infected in HuH7 replicon cells; assay type: cell-based
[15] = biological target: T1, Nonstructural protein 5A (Hepatitis C virus); assay: Inhibition of NS5A F28Y mutant in HCV genotype 2a infected in HuH7 replicon cells assessed as decrease in viral replication after 3 days by RT-PCR method; assay type: cell-based; conditions: Hepatitis C virus subtype 2a
[16] = biological target: T1, Nonstructural protein 5A (Hepatitis C virus); assay: Inhibition of NS5A M28T mutant in HCV genotype 1a infected in HuH7 replicon cells assessed as decrease in viral replication after 3 days by RT-PCR method; assay type: cell-based; conditions: Hepatitis C virus subtype 1a
[17] = Resistance ratio of EC90 for NS5A L31F mutant in HCV genotype 3a infected in HuH7 replicon cells to EC90 for NS5A in HCV genotype 1a infected in HuH7 replicon cells; assay type: cell-based
[18] = test system: Hepatitis C virus subtype 1a; assay: Resistance ratio of EC90 for NS5A K24R mutant in HCV genotype 1a infected in HuH7 replicon cells to EC90 for NS5A in HCV genotype 1a infected in HuH7 replicon cells; assay type: cell-based
[19] = Oral bioavailability in Wistar Han rat at 10 mg/kg by LC/MS method; assay type: ADME, organism-based; conditions: in vivo
In short: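 Male Wistar Han rats, two per dosing group, dosed orally at 10 mg/kg in 10% TWEEN. Plasma was separated from collected blood by centrifugation and analysed by LC/MS.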

[20] = test system: Hepatitis C virus subtype 1a; assay: Resistance ratio of EC90 for NS5A M28T mutant in HCV genotype 1a infected in HuH7 replicon cells to EC90 for NS5A in HCV genotype 1a infected in HuH7 replicon cells; assay type: cell-based
[21] = Cmax in Beagle dog at 5 mg/kg, po by LC/MS method; assay type: ADME, organism-based, Canis lupus familiaris; design: dose 5 mg/kg, route oral; conditions: in vivo; in short: as §3
[22] = Resistance ratio of EC90 for NS5A F28L mutant in HCV genotype 2a infected in HuH7 replicon cells to EC90 for NS5A in HCV genotype 1a infected in HuH7 replicon cells; assay type: cell-based
[23] = Resistance ratio of EC90 for NS5A L30H mutant in HCV genotype 4a infected in HuH7 replicon cells to EC90 for NS5A in HCV genotype 1a infected in HuH7 replicon cells; assay type: cell-based
[24] = Resistance ratio of EC90 for NS5A in HCV genotype 4a infected in HuH7 replicon cells to EC90 for NS5A in HCV genotype 1a infected in HuH7 replicon cells; assay type: cell-based
[25] = biological target: T1, Nonstructural protein 5A (Hepatitis C virus); assay: Inhibition of NS5A A30T mutant in HCV genotype 3a infected in HuH7 replicon cells assessed as decrease in viral replication after 3 days by RT-PCR method; assay type: cell-based; conditions: Hepatitis C virus subtype 3a
[26] = biological target: T1, Nonstructural protein 5A (Hepatitis C virus); assay: Inhibition of NS5A A92P mutant in HCV genotype 1a infected in HuH7 replicon cells assessed as decrease in viral replication after 3 days by RT-PCR method; assay type: cell-based; conditions: Hepatitis C virus subtype 1a
[27] = Clearance in Wistar Han rat at 2 mg/kg, iv by LC/MS method; assay type: ADME, organism-based; conditions: in vivo; in short: as §1

## COC(=O)N[C@H](C(=O)N1CCC[C@H]1c1ncc(-c2cc(F)c3c(c2)O[C@@H](c2ccc(C4CC4)s2)n2c-3cc3cc(-c4cnc([C@@H]5CCCN5C(=O)[C@@H](NC(=O)OC)[C@@H]5CCOC(C)(C)C5)[nH]4)ccc32)[nH]1)C(C)C
[1]
  half-life: 5.4 h
[2]
  AUC: 14.7 µM·h
[3]
  concentration at 24 h: 164 nM
[4]
  Ratio: 6
[5]
  EC90: 0.33 pM
[6]
  concentration at 24 h: 29 nM
[7]
  EC90: 72 pM
[8]
  Ratio: 1
[9]
  EC90: 2.7 pM
[10]
  EC90: 1.8 pM
[11]
  Ratio: 4
[12]
  Ratio: 8
[13]
  Ratio: 5
[14]
  Ratio: 28
[15]
  EC90: 69 pM
[16]
  EC90: 2 pM
[17]
  Ratio: 69
[18]
  Ratio: < 1
[19]
  bioavailability: 6.6%
[20]
  Ratio: < 1
[21]
  Cmax: 660 nM
[22]
  Ratio: < 1
[23]
  Ratio: 17
[24]
  Ratio: 2
[25]
  EC90: 3.6 pM
[26]
  EC90: 0.14 pM
[27]
  clearance: 7 mL/min/kg
